Results taken from ChEMBL document CHEMBL5335826, “Biochemical and Structural Studies of the Carminomycin 4-O-Methyltransferase DnrK” (J Nat Prod, 2024).

Legend:
[1] = substrate: Cc1cc(=O)oc2cc(O)ccc12; test: Binding affinity to Streptomyces peucetius 4-O-methyltransferase DnrK assessed as maximal activity
Outline: (§1)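 N-His6-DnrK (10 μM), expressed in E. coli, was run in 50 mM Tris pH 8.0 at 37 °C with saturating AdoMet (1.6 mM). Acceptor was varied: carminomycin from 15 μM to […] as printed, or 4-methylumbelliferone from 150 μM to 10 mM. Methylated product was quantified by reversed-phase HPLC peak integration. Runs were in triplicate, and parameters came from Michaelis–Menten reciprocal plots.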

[2] = substrate: Cc1cc(=O)oc2cc(O)ccc12; test: Binding affinity to Streptomyces peucetius 4-O-methyltransferase DnrK assessed as catalytic constant; outline: as §1

B1: Carminomycin 4-O-methyltransferase DnrK (Streptomyces peucetius), Q06528 (protein)
chain: MTAEPTVAARPQQIDALRTLIRLGSLHTPMVVRTAATLRLVDHILAGARTVKALAARTDTRPEALLRLIRHLVAIGLLEEDAPGEFVPTEVGELLADDHPAAQRAWHDLTQAVARADISFTRLPDAIRTGRPTYESIYGKPFYEDLAGRPDLRASFDSLLACDQDVAFDAPAAAYDWTNVRHVLDVGGGKGGFAAAIARRAPHVSATVLEMAGTVDTARSYLKDEGLSDRVDVVEGDFFEPLPRKADAIILSFVLLNWPDHDAVRILTRCAEALEPGGRILIHERDDLHENSFNEQFTELDLRMLVFLGGALRTREKWDGLAASAGLVVEEVRQLPSPTIPYDLSLLVLAPAATGA
B1 gave a Km [1] of 1160 µM and a kcat [2] of 0.0006 s⁻¹.
